In ChEMBL document CHEMBL1124387, “Cardiotonic agents. 9. Synthesis and biological evaluation of a series of (E)-4,5-dihydro-6-[2-[4-(1H-imidazol-1-yl)phenyl]ethenyl]-3 (2H)-pyridazinones: a novel class of compounds with positive inotropic, antithrombotic, and vasodilatory activities for the treatment of congestive heart failure” (J Med Chem, 1989):
“And” between values parts separate entries of the source, which are not always exact repeats. Equal values may be shown once.

Legend:
[1] = Partition coefficient (logP); type: physicochemical; conditions: octanol/water
Canis familiaris [2] = species on record: Canis familiaris; assay: 50% increase in myocardial contractility (dP/dT max) in dogs; type: functional, Canis lupus familiaris, Myocardium
Summary of the method: (§1)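 Acutely instrumented anesthetized dogs (n = 6), 30-min control period. Compound in 0.9% saline, or dilute HCl diluted with saline, at 0.1 mL/kg iv over 1 min. At least four ascending half-log doses, 10 min apart, one compound per animal. Recorded: LV dP/dtmax, heart rate, aortic pressure and forelimb resistance. Values are maximum response from control average ± SEM.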

Homo sapiens [3] = species on record: Homo sapiens; assay: In vitro inhibition of ADP stimulated platelet aggregation in human thrombocyte enriched plasma; type: functional
Summary of the method: (§2)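 Human platelet-rich plasma from aspirin/NSAID-free donors, adjusted to 250 000 platelets/μL with platelet-poor plasma. Drug in DMSO/saline (1% DMSO final) was added before ADP or collagen, with doses set by titration. Read-out was aggregation extent (ADP, curve height) or rate (collagen, major slope) as % of saline control.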

Homo sapiens [4] = species on record: Homo sapiens; assay: In vitro inhibition of collagen stimulated platelet aggregation in human thrombocyte enriched plasma; type: functional; summary of the method: as §2
Homo sapiens [5] = species on record: Homo sapiens; assay: In vitro inhibition of ADP stimulated platelet aggregation in human whole blood; type: functional
Summary of the method: (§3)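 Human whole blood from aspirin/NSAID-free fasted donors, read by impedance aggregometry 5 min after adding ADP or collagen. Aggregation expressed as % of control (2-6 replicates), plotted against log drug concentration; IC50 obtained by extrapolation.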

Homo sapiens [6] = species on record: Homo sapiens; assay: In vitro inhibition of collagen stimulated platelet aggregation in human whole blood; type: functional; summary of the method: as §3
[7] = Inhibition of phosphodiesterase 3 from guinea pig cardiac tissue at 1E-7-1E-4M or 1.0E-6 to 1E-3 M; parameters: species or system Cavia porcellus
Summary of the method: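 Fraction III cAMP-PDE from guinea pig heart or human platelets. Substrate [3H]cyclic AMP 1.0 μM at 30°C, with hydrolysis held to ≤10-20% and kept linear over 30 min. Compounds in DMSO, 2.5% final.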

Phosphodiesterase 3 [8] = molecular target: T1, Phosphodiesterase 3 (Homo sapiens, UniProt Q14432+Q13370); assay: Inhibition of phosphodiesterase 3 from human platelets at 1E-7-1E-4M or 1.0E-6 to 1E-3 M
Canis familiaris [9] = assay: Hemodynamic activity in anesthetized dog as percent change from baseline (2271 mmHg/s) in left ventricular myocardial activity at 0.1 mg/kg administered intravenously; type: functional, Canis lupus familiaris, Heart left ventricle; conditions: route intravenous
Canis familiaris [10] = assay: Hemodynamic activity in anesthetized dog as percent change from baseline (2271 mmHg/s) in left ventricular myocardial activity at 0.3 mg/kg administered intravenously; type: functional, Canis lupus familiaris, Heart left ventricle; conditions: route intravenous
Canis familiaris [11] = assay: Hemodynamic activity in anesthetized dog as percent change from baseline (2271 mmHg/s) in left ventricular myocardial activity at 1 mg/kg administered intravenously; type: functional, Canis lupus familiaris, Heart left ventricle; conditions: route intravenous
Canis familiaris [12] = assay: Hemodynamic activity in anesthetized dog as percent change from baseline (2271 mmHg/s) in left ventricular myocardial activity at 3.1 mg/kg administered intravenously; type: functional, Canis lupus familiaris, Heart left ventricle; conditions: route intravenous
Summary of the method: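 Anaesthetised dogs were given one compound each, in ascending half-log iv doses 10 min apart, typically four to six doses. Each dose was dissolved in 0.9% saline or dilute HCl (0.1 or 1.0 N), made up with saline, and given as 0.1 mL/kg over 1 min after a 30-min control period. The readout was LV dP/dt_max from a differentiator amplifier, reported as maximum % change from control average ± SEM.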

Canis familiaris [13] = assay: Decrease in thrombus weight in anesthetized dog coronary artery; type: functional, Canis lupus familiaris
Summary of the method: (§4)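 Pentobarbital-anesthetized (32 mg/kg iv), ventilated dogs, allowed 30 min to stabilize. Continuous infusion of compound (1.0, 3.0 or 10.0 μg/kg/min) or saline began 15 min before 50 μA current was applied to an intraluminal electrode in the circumflex coronary artery. After 60 min of stimulation the animals were euthanized and the thrombus dissected and weighed. One treatment per animal.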

Canis familiaris [14] = assay: (§5) Percentage increase in left ventricular contractility in anesthetized dog; type: functional, Canis lupus familiaris, Heart left ventricle
Canis familiaris [15] = assay: as §5; type: functional, Canis lupus familiaris, Heart left ventricle; remark: listed apart in the source
Canis familiaris [16] = species on record: Canis familiaris; assay: Weight of thrombus; type: functional, Canis lupus familiaris; summary of the method: as §4
Phosphodiesterase 3 [17] = molecular target: T1, Phosphodiesterase 3; assay: Inhibition of Phosphodiesterase 3 from human platelets at 1E-7-1E-4M or 1.0E-6 to 1E-3 M
Summary of the method: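 Fraction III cAMP-PDE from guinea pig heart or human platelets. Substrate [3H]cyclic AMP 1.0 μM at 30°C, with hydrolysis held to ≤10-20% and kept linear over 30 min.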

Canis familiaris [18] = assay: Hemodynamic activity in anesthetized dog as percent change in left ventricular myocardial activity from baseline (2271 mmHg/s) at 0.01 mg/kg administered intravenously; type: functional, Canis lupus familiaris, Heart left ventricle; conditions: route intravenous; summary of the method: as §1
Canis familiaris [19] = assay: Hemodynamic activity in anesthetized dog as percent change in left ventricular myocardial activity from baseline (2271 mmHg/s) at 0.03 mg/kg administered intravenously; type: functional, Canis lupus familiaris, Heart left ventricle; conditions: route intravenous; summary of the method: as §1
Canis familiaris [20] = species on record: Canis familiaris; assay: Ratio of positive inotropic activity to peripheral Vasodilator activity in dogs; type: functional, Canis lupus familiaris
Summary of the method: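 Inotropic ED20 is the iv bolus dose giving a 20% rise in dP/dtmax in anesthetized dogs. Vasodilator ED20 is the bolus dose into the brachial cannula of a constant-flow perfused forelimb (pentobarbital 30 mg/kg iv then 3.0 mg/kg/h, heparinized) giving a 20% fall in perfusion pressure. Each ED20 was taken from its dose-response curve; the ratio is PI/PV.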

Canis familiaris [21] = assay: Hemodynamic activity in anesthetized dog as percent change in left ventricular myocardial activity from baseline (2271 mmHg/s) at 0.001 mg/kg administered intravenously; type: functional, Canis lupus familiaris, Heart left ventricle; conditions: route intravenous; summary of the method: as §1
Canis familiaris [22] = assay: Hemodynamic activity in anesthetized dog as percent change in left ventricular myocardial activity from baseline (2271 mmHg/s) at 0.003 mg/kg administered intravenously; type: functional, Canis lupus familiaris, Heart left ventricle; conditions: route intravenous; summary of the method: as §1

O=C1CCC(/C=C/c2ccc(-n3cnc4c3CCCC4)cc2)=NN1
logP [1]: 2.47 | Dose (Canis familiaris [2]): 0.1 mg/kg | IC50 (Homo sapiens [3]): 5000 nM | IC50 (Homo sapiens [4]): 450 nM | IC50 (Homo sapiens [5]): 1700 nM | IC50 (Homo sapiens [6]): 1000 nM

CC1CC(=O)NN=C1/C=C/c1ccc(-n2cnc3ccccc32)cc1 (configuration not stated)
Dose (Canis familiaris [2]): 0.09 mg/kg

CC1CC(=O)NN=C1c1ccc(-n2cnc3c2CCCC3)cc1 (configuration not stated) [TETRAHYDROBENXIMIDAZOLE]
logP [1]: 2.52 | IC50 (Homo sapiens [3]): 4000 nM | IC50 (Homo sapiens [4]): 15 nM | IC50 [7]: 150 nM | IC50 (Phosphodiesterase 3 [8]): 110 nM | IC50 (Homo sapiens [5]): 500 nM | IC50 (Homo sapiens [6]): 750 nM

Cc1cc(O)nnc1/C=C/c1ccc(-n2ccnc2)cc1
Dose (Canis familiaris [2]): 0.2 mg/kg

Nc1cc(-c2ccncc2)c[nH]c1=O [INAMRINONE]
Change (Canis familiaris [9]): 9% | Change (Canis familiaris [10]): 32% | Change (Canis familiaris [11]): 85% | Change (Canis familiaris [12]): 165% | IC50 (Homo sapiens [3]): 250000 nM | IC50 (Homo sapiens [4]): 15000 nM | IC50 (Homo sapiens [5]): 50000 nM | IC50 (Homo sapiens [6]): 500000 nM

CC1CC(=O)N(C)N=C1/C=C/c1ccc(-n2ccnc2)cc1 (configuration not stated)
Dose (Canis familiaris [2]): 1 mg/kg

Cc1ncn(-c2ccc(/C=C/C3=NNC(=O)CC3C)cc2)c1C (configuration not stated)
Dose (Canis familiaris [2]): 0.05 mg/kg | IC50 (Homo sapiens [3]): 30000 nM | IC50 (Homo sapiens [4]): 1500 nM

CC(Cl)C(=O)Nc1ccc(C2=NNC(=O)CC2C)cc1 (configuration not stated) [AMIPIZONE]
logP [1]: 1.4 | Inhibition (Canis familiaris [13]): 54% and 73% and 77% | Increase (Canis familiaris [14]): 3% | Increase (Canis familiaris [15]): 10% and 23% | Thrombus weight (Canis familiaris [16]): 8.3 mg and 4.8 mg and 4.1 mg | IC50 (Homo sapiens [3]): 350 nM | IC50 (Homo sapiens [4]): 150 nM | IC50 (Homo sapiens [5]): 10 nM | IC50 (Homo sapiens [6]): 400 nM

CC1CC(=O)NN=C1/C=C/c1ccc(-n2cnc3c2CCCC3)cc1 (configuration not stated)
logP [1]: 3.1 | Dose (Canis familiaris [2]): 0.05 mg/kg | IC50 (Homo sapiens [3]): 6000 nM | IC50 (Homo sapiens [4]): 600 nM | IC50 (Phosphodiesterase 3 [17]): 18 nM | IC50 [7]: 100 nM

CCc1[nH]c(=O)[nH]c1C(=O)c1ccncc1 [PIROXIMONE]
Change (Canis familiaris [9]): 41% | Change (Canis familiaris [10]): 93% | Change (Canis familiaris [11]): 144% | Change (Canis familiaris [18]): 8% | Change (Canis familiaris [19]): 16% | IC50 (Homo sapiens [3]): 60000 nM | IC50 (Homo sapiens [4]): 15000 nM

O=C1CCC(CCc2ccc(-n3ccnc3)cc2)=NN1
Dose (Canis familiaris [2]): 1 mg/kg

Cc1[nH]c(=O)c(C#N)cc1-c1ccncc1 [MILRINONE]
Change (Canis familiaris [9]): 113% | Change (Canis familiaris [10]): 143% | Change (Canis familiaris [11]): 149% | Change (Canis familiaris [18]): 31% | Change (Canis familiaris [19]): 78% | IC50 (Homo sapiens [3]): 10000 nM | IC50 (Homo sapiens [4]): 100 nM | IC50 (Homo sapiens [5]): 9000 nM | IC50 (Homo sapiens [6]): 350 nM

CC1CC(=O)NN=C1/C=C/c1ccc(N)cc1 (configuration not stated)
Dose (Canis familiaris [2]): 1 mg/kg

O=C1CCC(c2ccc(-n3ccnc3)cc2)=NN1 [IMAZODAN]
logP [1]: 0.96 | Change (Canis familiaris [9]): 74% | Change (Canis familiaris [10]): 127% | Change (Canis familiaris [11]): 147% | Change (Canis familiaris [18]): 10% | Change (Canis familiaris [19]): 37% | IC50 (Homo sapiens [3]): 20000 nM | IC50 (Homo sapiens [4]): 3000 nM | IC50 (Homo sapiens [5]): 8000 nM | IC50 (Homo sapiens [6]): 17000 nM

CSc1ccc(C(=O)c2[nH]c(=O)[nH]c2C)cc1 [ENOXIMONE]
Change (Canis familiaris [9]): 19% | Change (Canis familiaris [10]): 47% | Change (Canis familiaris [11]): 83% | Change (Canis familiaris [18]): 5% | Change (Canis familiaris [19]): 7% | IC50 (Homo sapiens [3]): 120000 nM | IC50 (Homo sapiens [4]): 15000 nM | Ratio (Canis familiaris [20]): 0.58

CC(=O)Nc1ccc(/C=C/C2=NNC(=O)CC2C)cc1 (configuration not stated)
logP [1]: 1.27 | Dose (Canis familiaris [2]): 0.02 mg/kg | IC50 (Phosphodiesterase 3 [17]): 870 nM | IC50 [7]: 2800 nM

O=C1CCC(/C=C/c2ccc(-n3ccnc3)cc2)=NN1
logP [1]: 1.21 | Dose (Canis familiaris [2]): 0.02 mg/kg | IC50 (Homo sapiens [3]): 6000 nM | IC50 (Homo sapiens [4]): 200 nM | IC50 [7]: 1100 nM | IC50 (Phosphodiesterase 3 [8]): 400 nM

CC(=O)Nc1ccc(/C=C/C2=NNC(=O)C(C)(C)C2)cc1
Dose (Canis familiaris [2]): 1 mg/kg | IC50 (Homo sapiens [3]): 4000 nM | IC50 (Homo sapiens [4]): 250 nM

CCC(=O)Nc1ccc(/C=C/C2=NNC(=O)CC2C)cc1 (configuration not stated)
Dose (Canis familiaris [2]): 0.2 mg/kg

CC1CC(O)=NN=C1c1ccc(-n2ccnc2)cc1 (configuration not stated) [CI-930]
logP [1]: 1.29 | Change (Canis familiaris [9]): 149% | Change (Canis familiaris [18]): 51% | Change (Canis familiaris [19]): 124% | Change (Canis familiaris [21]): 11% | Change (Canis familiaris [22]): 25% | IC50 (Homo sapiens [3]): 4000 nM | IC50 (Homo sapiens [4]): 10 nM | IC50 (Homo sapiens [5]): 400 nM | IC50 (Homo sapiens [6]): 45000 nM
